From PMC4201344 (ACS Chemical Biology, 2014)
Where a chain is given by its changes, count along the chain named. “Also recorded” adds a separate entry of the source.

Columns and labels:
Type in all cases: cell-based, C. elegans
GluClβ T6′A = GluClβ T6′A (Caenorhabditis elegans, UniProt Q17328, T283A); assay: two-electrode voltage clamp, Xenopus laevis oocytes; conditions: glutamate
Procedure, shortened: (§1)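 C. elegans GluClβ (mammalian codon-optimised) in pGEMhe, mutated by QuikChange; T7 mRNA. […] Voltage clamp at −60 mV in Ca-free ND96, pH 7.5. […] Peak currents taken from baseline, normalised, averaged per concentration, and fit to Hill equation (EC50, nH).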

GluClβ T6′S = GluClβ T6′S (Caenorhabditis elegans, UniProt Q17328, T283S); assay: two-electrode voltage clamp, Xenopus laevis oocytes; conditions: glutamate
GluClβ L9′A = GluClβ L9′A (Caenorhabditis elegans, UniProt Q17328, L286A); assay: two-electrode voltage clamp, Xenopus laevis oocytes; conditions: glutamate
Procedure, shortened: as §1

GluClβ L9′V = GluClβ L9′V (Caenorhabditis elegans, UniProt Q17328, L286V); assay: as above; conditions: glutamate
Procedure, shortened: as §1

GluClβ T10′S = target: T1, GluClβ T10′S (Caenorhabditis elegans, UniProt Q17328, T287S); assay: two-electrode voltage clamp, Xenopus laevis oocytes; conditions: glutamate
T1 sequence (Q17328 23-434 T287S): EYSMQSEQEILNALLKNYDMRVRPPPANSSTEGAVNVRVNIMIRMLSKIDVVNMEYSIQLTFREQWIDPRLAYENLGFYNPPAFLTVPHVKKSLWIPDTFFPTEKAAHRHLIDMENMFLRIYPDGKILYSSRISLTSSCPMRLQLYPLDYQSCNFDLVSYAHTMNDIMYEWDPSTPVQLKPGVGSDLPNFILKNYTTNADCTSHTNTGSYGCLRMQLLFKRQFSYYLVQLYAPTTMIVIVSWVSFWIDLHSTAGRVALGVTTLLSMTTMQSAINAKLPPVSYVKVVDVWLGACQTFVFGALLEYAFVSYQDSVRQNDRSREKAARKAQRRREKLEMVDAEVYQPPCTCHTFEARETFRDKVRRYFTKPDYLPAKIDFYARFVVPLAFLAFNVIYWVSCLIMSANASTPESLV

GluClβ A17′S = target: T2, GluClβ A17′S (Caenorhabditis elegans, UniProt Q17328, A294S); assay: as above; conditions: glutamate
T2 sequence (Q17328 23-434 A294S): T1 sequence (Q17328 23-434 T287S) with S265T, A272S

GluClβ A17′T = target: T3, GluClβ A17′T (Caenorhabditis elegans, UniProt Q17328, A294T); assay: as above; conditions: glutamate
T3 sequence (Q17328 23-434 A294T): T1 sequence (Q17328 23-434 T287S) with S265T, A272T

[1] = target: GluClβ with α signal peptide, T6′S (Caenorhabditis elegans, UniProt Q17328, T283S); assay: two-electrode voltage clamp, Xenopus laevis oocytes; conditions: glutamate
Procedure, shortened: as §1

[2] = system: GluClβ with α signal peptide, T6′S, Y156TAG Cha; assay: two-electrode voltage clamp, Xenopus laevis oocytes, nonsense suppression; conditions: glutamate
Procedure, shortened: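 Site-specific TAG codon, read by 74mer THG73 tRNA ligated to dCA-acylated amino acid; NVOC removed by 5 min xenon-lamp irradiation just before injection. Oocytes coinjected with 37.5 ng mRNA plus ~1 μg/μL tRNA at 48 and 24 h pre-recording; unacylated 76mer tRNA served as read-through control.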

[3] = system: GluClβ T6′S, Y206TAG Br–Phe; assay: two-electrode voltage clamp, Xenopus laevis oocytes, nonsense suppression; conditions: glutamate
[4] = system: GluClβ T6′S, Y206TAG Me–Phe; assay: as above; conditions: glutamate
GluClβ T6′S, Q174A/Y206F = target: T4, GluClβ T6′S, Q174A/Y206F (Caenorhabditis elegans, UniProt Q17328, Q200A/T283S/Y232F); assay: two-electrode voltage clamp, Xenopus laevis oocytes
T4 sequence (Q17328 23-434 Q200A/Y232F/T283S): T1 sequence (Q17328 23-434 T287S) with Q178A, Y210F, T261S, S265T

Chain of GluClβ T6′A (Q17328 23-434 T283A): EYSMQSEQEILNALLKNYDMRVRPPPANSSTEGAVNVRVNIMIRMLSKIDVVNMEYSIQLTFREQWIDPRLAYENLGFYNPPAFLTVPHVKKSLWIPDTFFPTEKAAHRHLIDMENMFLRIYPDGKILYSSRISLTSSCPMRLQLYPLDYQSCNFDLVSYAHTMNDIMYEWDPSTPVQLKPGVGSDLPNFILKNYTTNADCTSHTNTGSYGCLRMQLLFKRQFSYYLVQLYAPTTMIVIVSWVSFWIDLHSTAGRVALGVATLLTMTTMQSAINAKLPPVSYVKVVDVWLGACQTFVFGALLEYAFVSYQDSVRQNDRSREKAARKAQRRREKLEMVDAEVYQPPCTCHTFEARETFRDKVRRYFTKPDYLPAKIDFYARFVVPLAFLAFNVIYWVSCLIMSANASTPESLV
Chain of GluClβ L9′A (Q17328 23-434 L286A): as the sequence (Q17328 23-434 T283A) above, with A261T, L264A counted along it
Chain of GluClβ T6′S (Q17328 23-434 T283S): as the sequence (Q17328 23-434 T283A) above, with A261S counted along it
Chain of GluClβ with α signal peptide, T6′S (Q17328 23-434 T283S): as the sequence (Q17328 23-434 T283A) above, with A261S counted along it
Chain of GluClβ L9′V (Q17328 23-434 L286V): as the sequence (Q17328 23-434 T283A) above, with A261T, L264V counted along it

## N[C@@H](CCC(=O)O)C(=O)O [glutamate]
GluClβ T6′A
  EC50: not functional; also recorded: very low response
GluClβ T6′S
  Hill: 2.4 ± 0.3
GluClβ L9′A
  EC50: constitutively active
GluClβ L9′V
  EC50: no response
GluClβ T10′S
  EC50: 11 ± 1 µM
  Hill: 2.5 ± 0.1
  Imax: 0.3–4 μA
GluClβ A17′S
  EC50: 230 ± 10 µM
  Hill: 2.5 ± 0.1
  Imax: 0.6–12 μA
GluClβ A17′T
  EC50: 58 ± 1 µM
  Hill: 2.8 ± 0.1
  Imax: 0.3–13 μA
[1]
  Hill: 2.7 ± 0.2
[2]
  EC50: no response
[3]
  EC50: 980 ± 30 µM
  Hill: 2.5 ± 0.1
  Imax: 0.08–6 μA
[4]
  EC50: 98 ± 3 µM
  Hill: 2.4 ± 0.1
  Imax: 0.05–7 μA
GluClβ T6′S, Q174A/Y206F; glutamate
  EC50: 920 ± 40 µM
  Hill: 2.2 ± 0.2
GluClβ T6′S, Q174A/Y206F; mutant cycle analysis Q174A, Y206F
  Ω: 0.67
GluClβ T6′S, Q174A/Y206F; mutant cycle analysis Q174A/Y206F
  ΔΔG: 0.23 kcal/mol
